Assay results taken from ChEMBL document CHEMBL1781970, “Synthesis and antiproliferative evaluation of 23-hydroxybetulinic acid derivatives” (Eur J Med Chem, 2011).

What was measured:
Assay type in all cases: functional, cell-based
[1] = tested on: HeLa; experiment: Antiproliferative activity against human HeLa cells after 72 hrs by MTT assay
In short: (§1)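 Cells grown in RPMI 1640 with 10% FBS and 1% penicillin-streptomycin at 37 °C, 5% CO2, then seeded overnight in 96-well plates. Test compounds were dissolved in DMSO (doxorubicin control in PBS) and given at various concentrations for 72 h at 37 °C. MTT (5 mg/mL in PBS) was added for 4 h and OD read at 570 nm. IC50 was taken from dose-response curves; mean ± SD, ≥3 independent experiments.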

[2] = tested on: HepG2; experiment: Antiproliferative activity against human HepG2 cells after 72 hrs by MTT assay; details: HepG2, 72 h; in short: as §1
[3] = tested on: MCF7; experiment: Antiproliferative activity against human MCF7 cells after 72 hrs by MTT assay; details: MCF7, 72 h; in short: as §1
[4] = tested on: A-375; experiment: Antiproliferative activity against human A375 cells after 72 hrs by MTT assay; details: A-375, 72 h; in short: as §1
[5] = tested on: B16; experiment: Antiproliferative activity against mouse B16 cells after 72 hrs by MTT assay; details: B16, 72 h; in short: as §1

| Compound | IC50 [1] | IC50 [2] | IC50 [3] | IC50 [4] | IC50 [5] |
| --- | --- | --- | --- | --- | --- |
| C=C(C)[C@@H]1CC[C@]2(C(=O)N3CCC[C@H]3C(=O)O)CC[C@]3(C)[C@H](CC[C@@H]4[C@@]5(C)CC[C@H](O)[C@@](C)(CO)[C@@H]5CC[C@]43C)[C@@H]12 | 95.6 µM | 72.2 µM | > 100 µM | > 100 µM | 87.3 µM |
| C=C(C)[C@@H]1CC[C@]2(C(=O)NCC(=O)N[C@@H](Cc3c[nH]c4ccccc34)C(=O)O)CC[C@]3(C)[C@H](CC[C@@H]4[C@@]5(C)CC[C@H](O)[C@@](C)(CO)[C@@H]5CC[C@]43C)[C@@H]12 | > 100 µM | > 100 µM | > 100 µM | > 100 µM | > 100 µM |
| C=C(C)[C@@H]1CC[C@]2(C(=O)N[C@@H](CCSC)C(=O)N[C@@H](CCSC)C(=O)O)CC[C@]3(C)[C@H](CC[C@@H]4[C@@]5(C)CC[C@H](O)[C@@](C)(CO)[C@@H]5CC[C@]43C)[C@@H]12 | > 100 µM | > 100 µM | 84.7 µM | 89.3 µM | 65.1 µM |
| C=C(C)[C@@H]1CC[C@]2(C(=O)O)CC[C@]3(C)[C@H](CC[C@@H]4[C@@]5(C)CC[C@H](O)[C@@](C)(CO)[C@@H]5CC[C@]43C)[C@@H]12 | 46.2 µM | 41.4 µM | 46.6 µM | 42 µM | 18.7 µM |
| C=C(C)[C@@H]1CC[C@]2(C(=O)OC/C=C/CO)CC[C@]3(C)[C@H](CC[C@@H]4[C@@]5(C)CC[C@H](O)[C@@](C)(CO)[C@@H]5CC[C@]43C)[C@@H]12 | 44.4 µM | 38 µM | 36 µM | 55.7 µM | 19.1 µM |
| C=C(C)[C@@H]1CC[C@]2(C(=O)OCCN3CCOCC3)CC[C@]3(C)[C@H](CC[C@@H]4[C@@]5(C)CC[C@H](O)[C@@](C)(CO)[C@@H]5CC[C@]43C)[C@@H]12 | > 100 µM | 59.2 µM | 34.3 µM | 34.2 µM | 45.9 µM |
| C=C(C)[C@@H]1CC[C@]2(C(=O)NCC(=O)N[C@@H](Cc3c[nH]c4ccccc34)C(=O)OC)CC[C@]3(C)[C@H](CC[C@@H]4[C@@]5(C)CC[C@H](O)[C@@](C)(CO)[C@@H]5CC[C@]43C)[C@@H]12 | 66.3 µM | 46.8 µM | > 100 µM | > 100 µM | 44.4 µM |
| C=CCN(CC=C)C(=O)[C@]12CC[C@@H](C(=C)C)[C@@H]1[C@H]1CC[C@@H]3[C@@]4(C)CC[C@H](O)[C@@](C)(CO)[C@@H]4CC[C@@]3(C)[C@]1(C)CC2 | 59 µM | 59.8 µM | 17.7 µM | 17.2 µM | 60.4 µM |
| C=C(C)[C@@H]1CC[C@]2(C(=O)N3CCC[C@H]3C(=O)N[C@@H](CCSC)C(=O)O)CC[C@]3(C)[C@H](CC[C@@H]4[C@@]5(C)CC[C@H](O)[C@@](C)(CO)[C@@H]5CC[C@]43C)[C@@H]12 | 81.1 µM | 91.7 µM | 41.3 µM | 66.5 µM | 76.5 µM |
| C=C(C)[C@@H]1CC[C@]2(C(=O)N3CCCCC3)CC[C@]3(C)[C@H](CC[C@@H]4[C@@]5(C)CC[C@H](O)[C@@](C)(CO)[C@@H]5CC[C@]43C)[C@@H]12 | 66.5 µM | 68.6 µM | 16.6 µM | 17.9 µM | 43.7 µM |
| C=C(C)[C@@H]1CC[C@]2(C(=O)N[C@@H](CCSC)C(=O)N[C@@H](CCSC)C(=O)OC)CC[C@]3(C)[C@H](CC[C@@H]4[C@@]5(C)CC[C@H](O)[C@@](C)(CO)[C@@H]5CC[C@]43C)[C@@H]12 | 44.4 µM | 23.1 µM | 66.1 µM | 26.8 µM | 20.4 µM |
| C=C(C)[C@@H]1CC[C@]2(C(=O)NCC(=O)N3CCC[C@H]3C(=O)O)CC[C@]3(C)[C@H](CC[C@@H]4[C@@]5(C)CC[C@H](O)[C@@](C)(CO)[C@@H]5CC[C@]43C)[C@@H]12 | > 100 µM | > 100 µM | > 100 µM | > 100 µM | > 100 µM |
| C=C(CO)[C@@H]1CC[C@]2(C(=O)OCC3CCCO3)CC[C@]3(C)[C@H](CC[C@@H]4[C@@]5(C)CC[C@H](O)[C@@](C)(CO)[C@@H]5CC[C@]43C)[C@@H]12 (some centres undefined) | 79.4 µM | 81.2 µM | 76.3 µM | 70.4 µM | 64.3 µM |
| C=C(C)[C@@H]1CC[C@]2(C(=O)N3CCC[C@H]3C(=O)N[C@@H](CCSC)C(=O)OC)CC[C@]3(C)[C@H](CC[C@@H]4[C@@]5(C)CC[C@H](O)[C@@](C)(CO)[C@@H]5CC[C@]43C)[C@@H]12 | 41.3 µM | 40.5 µM | 19.8 µM | 30.1 µM | 20.7 µM |

Now those with a lower IC50 [1], led by results:

| IC50 [1] | IC50 [2] | IC50 [3] | IC50 [4] | IC50 [5] | Compound |
| --- | --- | --- | --- | --- | --- |
| 34.3 µM | 42 µM | 19.8 µM | 25.1 µM | 42.7 µM | C=C(C)[C@@H]1CC[C@]2(C(=O)N3CCOCC3)CC[C@]3(C)[C@H](CC[C@@H]4[C@@]5(C)CC[C@H](O)[C@@](C)(CO)[C@@H]5CC[C@]43C)[C@@H]12 |
| 22.3 µM | 21 µM | 16.6 µM | 21.2 µM | 38.6 µM | C=C(CO)[C@@H]1CC[C@]2(C(=O)OC(C)C)CC[C@]3(C)[C@H](CC[C@@H]4[C@@]5(C)CC[C@H](O)[C@@](C)(CO)[C@@H]5CC[C@]43C)[C@@H]12 |
| 20.6 µM | 10.3 µM | 17.6 µM | 20.4 µM | 8.69 µM | C=C(C)[C@@H]1CC[C@]2(C(=O)N3CCC(N4CCCCC4)CC3)CC[C@]3(C)[C@H](CC[C@@H]4[C@@]5(C)CC[C@@H]6OC(=O)OC[C@@]6(C)[C@@H]5CC[C@]43C)[C@@H]12 |
| 17.9 µM | 3.91 µM | 16.1 µM | 1.81 µM | 4.75 µM | C=C(C)[C@@H]1CC[C@]2(C(=O)NCCCCn3nnc(-c4ccccn4)n3)CC[C@]3(C)[C@H](CC[C@@H]4[C@@]5(C)CC[C@H](OC(C)=O)[C@@](C)(COC(C)=O)[C@@H]5CC[C@]43C)[C@@H]12 |
| 13.1 µM | 10 µM | 32 µM | 11.8 µM | 69 µM | C=C(CO)[C@@H]1CC[C@]2(C(=O)N3CCC[C@H]3C(=O)OC)CC[C@]3(C)[C@H](CC[C@@H]4[C@@]5(C)CC[C@H](OC(C)=O)[C@@](C)(COC(C)=O)[C@@H]5CC[C@]43C)[C@@H]12 |
| 12.5 µM | 18.5 µM | 9.95 µM | 9.23 µM | 7.25 µM | C=C(C)[C@@H]1CC[C@]2(C(=O)O)CC[C@]3(C)[C@H](CC[C@@H]4[C@@]5(C)CC[C@H](O)[C@@](C)(COC(=O)N6CCC(N7CCCCC7)CC6)[C@@H]5CC[C@]43C)[C@@H]12 |
| 11 µM | 11.3 µM | 22.2 µM | 53.7 µM | 64.3 µM | C=C(CO)[C@@H]1CC[C@]2(C(=O)N3CCCCC3)CC[C@]3(C)[C@H](CC[C@@H]4[C@@]5(C)CC[C@H](OC(C)=O)[C@@](C)(COC(C)=O)[C@@H]5CC[C@]43C)[C@@H]12 |
| 9.84 µM | 8.41 µM | 47.1 µM | 19 µM | > 100 µM | C=CCN(CC=C)C(=O)[C@]12CC[C@@H](C(=C)C)[C@@H]1[C@H]1CC[C@@H]3[C@@]4(C)CC[C@H](OC(C)=O)[C@@](C)(COC(C)=O)[C@@H]4CC[C@@]3(C)[C@]1(C)CC2 |
| 9.78 µM | 9.78 µM | 27.2 µM | 5.83 µM | 93.7 µM | C=C(C)[C@@H]1CC[C@]2(C(=O)N3CCC[C@H]3C(=O)OC)CC[C@]3(C)[C@H](CC[C@@H]4[C@@]5(C)CC[C@H](OC(C)=O)[C@@](C)(COC(C)=O)[C@@H]5CC[C@]43C)[C@@H]12 |
| 8.92 µM | 9.57 µM | 2.93 µM | 4.83 µM | 8.38 µM | C=C(C)[C@@H]1CC[C@]2(C(=O)NCCN)CC[C@]3(C)[C@H](CC[C@@H]4[C@@]5(C)CC[C@H](O)[C@@](C)(CO)[C@@H]5CC[C@]43C)[C@@H]12 |
| 8.27 µM | 12.1 µM | 8.95 µM | 5.01 µM | 11.3 µM | C=C(C)[C@@H]1CC[C@]2(C(=O)NCC(=O)N[C@@H](C)C(=O)OC)CC[C@]3(C)[C@H](CC[C@@H]4[C@@]5(C)CC[C@H](O)[C@@](C)(CO)[C@@H]5CC[C@]43C)[C@@H]12 |
| 7.39 µM | 7.99 µM | 3.93 µM | 9.99 µM | 4.61 µM | C=C(C)[C@@H]1CC[C@]2(C(=O)NCCN)CC[C@]3(C)[C@H](CC[C@@H]4[C@@]5(C)CC[C@H](OC(C)=O)[C@@](C)(COC(C)=O)[C@@H]5CC[C@]43C)[C@@H]12 |
| 4.84 µM | 9.33 µM | 7.58 µM | 3.34 µM | 8.23 µM | C=C(C)[C@@H]1CC[C@]2(C(=O)NCC(=O)N3CCC[C@H]3C(=O)OC)CC[C@]3(C)[C@H](CC[C@@H]4[C@@]5(C)CC[C@H](O)[C@@](C)(CO)[C@@H]5CC[C@]43C)[C@@H]12 |
| 0.13 µM | – | 0.19 µM | 0.13 µM | 0.14 µM | COc1cccc2c1C(=O)c1c(O)c3c(c(O)c1C2=O)C[C@@](O)(C(=O)CO)C[C@@H]3O[C@H]1C[C@H](N)[C@H](O)[C@H](C)O1 [DOXORUBICIN] |
